For assay [1], the system named is Leishmania tropica. The assay can be described thus: Antileishmanial activity against Leishmania tropica MHOM/MA/1988/LEM1314 promastigotes infected in Syrian hamster assessed as reduction in lesion thickness at 2 mg/kg administered intralesionally once daily on footpad for 3 weeks starting at week 7 post infection measured 1 week post last dose relative to control. The format is functional, organism-based. On the set-up: scale not given: the % may be the effect or the level left. In outline:
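L. tropica stationary-phase promastigotes (3 × 10^7 in 50 μL PBS) injected into the left hind footpad. Treatment began at week 7 (+75% footpad thickness) and ran daily for 21 days, n = 10/group. Routes were 50 mg ointment on the lesion (cetyl alcohol/lanolin/petrolatum base), gavage in olive oil, or intralesional meglumine antimoniate 2 mg SbV/kg. Lesion thickness was measured weekly against base-only ointment; sacrifice was 1 week after the last dose.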

For assay [2], the system named is Leishmania tropica. The assay can be described thus: Antileishmanial activity against Leishmania tropica MHOM/MA/1988/LEM1314 promastigotes infected in Syrian hamster assessed as reduction in parasite load in foodpad skin at 2 mg/kg administered intralesionally once daily on footpad for 3 weeks starting at week 7 post infection measured 1 week post last dose by qPCR analysis relative to control. The format is functional, organism-based. On the set-up: scale not given: the % may be the effect or the level left. The method, boiled down: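 Hamsters were infected in the footpad and treated daily for 21 days from week 7 post-infection, n = 10/group, and sacrificed 1 week after the last dose. Footpad skin, liver and spleen DNA was assayed by L. tropica-specific TaqMan qPCR (chromosome 29 target), in triplicate with 50 ng DNA per 25 μL reaction. Load was interpolated from Ct on a calibration curve of promastigote DNA, relative to base-ointment controls.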
(In general: Real-time PCR tracks product formation cycle by cycle.)

For the substance Meglumine antimoniate; Glucantime, the Activity in the assay on Leishmania tropica [1] turned out to be 3.2%; in the assay with Leishmania tropica [2], 73%.

These data come from ChEMBL document CHEMBL3872233, “Topical Treatment of Leishmania tropica Infection Using (-)-α-Bisabolol Ointment in a Hamster Model: Effectiveness and Safety Assessment” (J Nat Prod, 2016).
